Reference: ChEMBL document CHEMBL1125736, “N-[(omega-amino-1-hydroxyalkyl)phenyl]methanesulfonamide derivatives with class III antiarrhythmic activity” (1991)

Tests used:
Type in all cases: functional
Oryctolagus cuniculus [1] = species on record: Oryctolagus cuniculus; assay: Tested for rate automaticity measured in beats per minute from unpaced right atria of rabbit heart.
In short: (§1)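 Isolated rabbit heart tissues, all from one heart, each its own baseline; 2 h equilibration, perfusate changed every 15 min, basal stimulation 2 Hz between measurements. Exposed to 10^-7, 10^-6 and 10^-5 M drug, 15 min each; values reported at 10^-5 M as percent change from baseline. Drug solutions prepared daily in glass-distilled water. Force and rate recorded on polygraph.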

Oryctolagus cuniculus [2] = species on record: Oryctolagus cuniculus; assay: Tested for conduction time measured at a pacing rate of 1 Hz in vitro with rabbit heart tissue preparations.; in short: as §1
Oryctolagus cuniculus [3] = species on record: Oryctolagus cuniculus; assay: Tested for conduction time measured at a pacing rate of 3 Hz in vitro with rabbit heart tissue preparations.; in short: as §1
Oryctolagus cuniculus [4] = species on record: Oryctolagus cuniculus; assay: Tested for effective refractory period measured at a pacing rate of 1 Hz in vitro with rabbit heart tissue preparations.; in short: as §1
Oryctolagus cuniculus [5] = species on record: Oryctolagus cuniculus; assay: Tested for force of contraction measured in mg at a pacing rate of 2 Hz in vitro with rabbit heart tissue preparations.; in short: as §1
Oryctolagus cuniculus [6] = species on record: Oryctolagus cuniculus; assay: Tested for effective refractory period measured at a pacing rate of 3 Hz in vitro with rabbit heart tissue preparations.; parameters: unit: %; in short: as §1

| Compound | Rate (Oryctolagus cuniculus [1]) | CT1 (Oryctolagus cuniculus [2]) | CT3 (Oryctolagus cuniculus [3]) | ERP1 (Oryctolagus cuniculus [4]) | FOC (Oryctolagus cuniculus [5]) | ERP3 (Oryctolagus cuniculus [6]) |
| --- | --- | --- | --- | --- | --- | --- |
| CCCCCCCCCCN(CC)CCCC(O)c1ccc(NS(C)(=O)=O)cc1 (stereo not drawn) | -11 | 63.2 | 74.3 | 11.8 | -23.1 | 16.1 |
| CCCCCCCN(CC)CC(O)c1ccc(NS(C)(=O)=O)cc1 (stereo not drawn) | -38 | 10.2 | – | 22.9 | -7 | 26.2 |
| CCCCCCCN(CC)CCCC(O)c1cccc(NS(C)(=O)=O)c1 (stereo not drawn) | -16 | 21.3 | 54 | 25.2 | -15 | 19 |
| CCCCCCN(CC)CCCC(O)c1ccc(NS(C)(=O)=O)cc1 (stereo not drawn) | -16 | -6.5 | 0 | 12.1 | -10.9 | 7.8 |
| CS(=O)(=O)Nc1ccc(C(O)CCCN2CCCCCCC2)cc1 (stereo not drawn) | -10 | -4.5 | -4.7 | 21.4 | -5.6 | 23.5 |
| CCCCCCCN(CC)CCCC(=O)c1ccc(NS(C)(=O)=O)cc1 | -21 | -2.7 | 0.6 | 6.6 | -6.7 | 9.4 |
| CCCCCCCCN(CC)CCCC(O)c1ccc(NS(C)(=O)=O)cc1 (stereo not drawn) | -28 | 17.3 | 29.8 | 5.3 | 0.7 | 4.3 |
| CCCCCCCN(C)CCCC(O)c1ccc(NS(C)(=O)=O)cc1 (stereo not drawn) | -34 | 13 | 70 | 16.5 | 8.5 | 17.2 |
| CS(=O)(=O)Nc1ccc(C(O)CCCN2CCCCCC2)cc1 (stereo not drawn) | -11 | 1 | 0.2 | 17.1 | 3.4 | 18.3 |
| CCCCCCCN(CC)CCCCc1ccc(NS(C)(=O)=O)cc1 | -27 | 67.2 | 140 | 28.3 | -24.2 | 19.2 |
| CCCCCCCNCCCC(O)c1ccc(NS(C)(=O)=O)cc1 (stereo not drawn) | -25 | -7.4 | 8.3 | 0.4 | -12.1 | 6.8 |
| CCCCCCCN(CC)CCC(O)c1ccc(NS(C)(=O)=O)cc1 (stereo not drawn) | -35 | 15.7 | 40.3 | 37.5 | -23 | 39.3 |
| CCCCCN(CC)CCCC(O)c1ccc(NS(C)(=O)=O)cc1 (stereo not drawn) | -20 | 8.6 | 11.9 | 20.8 | 17.1 | 11.6 |
| CC1CCN(CCCC(O)c2ccc(NS(C)(=O)=O)cc2)CC1 (stereo not drawn) | – | -2 | -6.5 | 4.5 | -1 | 10.5 |
| CCCCCCCN(CC)CCCC(O)c1ccc(Cl)cc1.Cl (stereo not drawn) | -12 | 4 | – | 10.5 | -21 | 14 |
| CCCCCCC[N+](CC)(CC)CCCCc1ccc(Cl)cc1.O=P([O-])(O)O [CLOFILIUM PHOSPHATE] | -22 | 0 | -1.4 | 3 | -10 | 3.4 |
